These results are taken from ChEMBL document CHEMBL4411287, “Discovery and optimization of a series of 3-substituted indazole derivatives as multi-target kinase inhibitors for the treatment of lung squamous cell carcinoma” (Eur J Med Chem, 2019).

In data set [1] the target is Platelet-derived growth factor receptor beta (Homo sapiens) (UniProt P09619). The experiment in a line: Inhibition of PDGFR-beta (unknown origin) at 10 nM relative to control. The gist of the method:
(§1)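 Purified recombinant kinase domains run in ELISA on precoated poly(Glu,Tyr) 4:1 (20 µg/mL) with 10 µM ATP in 50 mM HEPES pH 7.4, 50 mM MgCl2, 0.5 mM MnCl2, 0.2 mM Na3VO4, 1 mM DTT; 1% DMSO control; 60 min at 37 °C. Phosphotyrosine read by PY99 antibody, HRP anti-mouse IgG, OPD/H2O2 at 490 nm; inhibition = [1−A490/A490control]×100%; two separate experiments.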

Data set [2] is described as follows: Half life in ICR(CD-1) mouse at 10 mg/kg, po administered via gavage by triple quadrupole mass spectrometric analysis. Format: ADME, organism-based. The note with it: in vivo. The gist of the method:
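Oral gavage at 1 mg/mL in 1% Tween80/water to male ICR mice (18-22 g, n=3). Plasma sampled at 0.25, 0.5, 1, 2, 4, 8 and 24 h, protein precipitated with methanol:acetonitrile (1:1) containing internal standard, and quantified by UPLC-triple quadrupole MS. AUC and MRT were taken from per-animal time-concentration curves. Cmax is the maximum plasma level and Tmax the time to reach it.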

Data set [3] deals with Cyclin-dependent kinase 4 (Homo sapiens) (UniProt P11802). The data set is described as follows: Inhibition of CDK4 (unknown origin) at 10 nM relative to control.
Sequence of Cyclin-dependent kinase 4 (Homo sapiens) (P11802 whole entry): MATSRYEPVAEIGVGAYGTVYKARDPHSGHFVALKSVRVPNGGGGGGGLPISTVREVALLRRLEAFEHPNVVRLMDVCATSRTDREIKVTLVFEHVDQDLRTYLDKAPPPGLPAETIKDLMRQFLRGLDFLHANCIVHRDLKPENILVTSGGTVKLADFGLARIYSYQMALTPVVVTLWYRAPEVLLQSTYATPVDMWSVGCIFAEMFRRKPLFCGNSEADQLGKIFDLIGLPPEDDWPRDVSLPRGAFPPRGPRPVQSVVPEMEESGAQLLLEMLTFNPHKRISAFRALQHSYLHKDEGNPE
Data set [4] addresses Tyrosine-protein kinase JAK1 (Homo sapiens) (UniProt P23458). The experiment in a line: Inhibition of JAK1 (unknown origin) at 100 nM relative to control. A digest of the protocol: as §1
Data set [5] has as its target T1, Ephrin type-B receptor 2 (Homo sapiens) (UniProt P29323).
T1 sequence (whole entry): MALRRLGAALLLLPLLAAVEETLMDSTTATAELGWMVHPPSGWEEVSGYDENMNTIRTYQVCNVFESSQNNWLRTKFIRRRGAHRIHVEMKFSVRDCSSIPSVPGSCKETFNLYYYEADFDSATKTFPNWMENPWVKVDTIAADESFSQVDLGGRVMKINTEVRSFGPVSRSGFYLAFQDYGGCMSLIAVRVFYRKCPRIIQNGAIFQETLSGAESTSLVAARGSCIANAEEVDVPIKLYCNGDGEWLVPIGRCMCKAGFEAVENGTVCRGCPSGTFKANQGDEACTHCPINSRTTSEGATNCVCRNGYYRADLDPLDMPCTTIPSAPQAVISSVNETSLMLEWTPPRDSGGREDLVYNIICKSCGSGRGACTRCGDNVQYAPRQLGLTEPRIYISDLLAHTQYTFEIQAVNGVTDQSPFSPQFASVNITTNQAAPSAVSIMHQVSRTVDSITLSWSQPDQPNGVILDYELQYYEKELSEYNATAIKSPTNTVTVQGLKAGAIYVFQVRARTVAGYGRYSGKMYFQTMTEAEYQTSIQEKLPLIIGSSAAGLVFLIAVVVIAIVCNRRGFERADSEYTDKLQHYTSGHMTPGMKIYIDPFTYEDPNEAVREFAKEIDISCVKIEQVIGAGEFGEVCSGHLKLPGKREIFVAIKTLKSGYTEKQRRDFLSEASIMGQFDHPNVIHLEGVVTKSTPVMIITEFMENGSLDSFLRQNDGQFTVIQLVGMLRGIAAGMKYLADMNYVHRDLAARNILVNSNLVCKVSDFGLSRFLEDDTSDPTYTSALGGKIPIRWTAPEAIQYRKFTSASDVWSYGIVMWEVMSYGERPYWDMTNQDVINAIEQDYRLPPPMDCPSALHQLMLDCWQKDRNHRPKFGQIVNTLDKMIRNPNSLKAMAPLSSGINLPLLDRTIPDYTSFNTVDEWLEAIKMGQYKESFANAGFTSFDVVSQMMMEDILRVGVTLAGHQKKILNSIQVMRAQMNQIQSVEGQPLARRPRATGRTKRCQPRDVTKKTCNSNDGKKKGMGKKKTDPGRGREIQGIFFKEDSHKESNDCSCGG
The data set is described as follows: Inhibition of EPH-B2 (unknown origin) at 10 nM relative to control. A digest of the protocol: as §1

In data set [6] the target is Tyrosine-protein kinase ABL1 (Homo sapiens) (UniProt P00519). The data set is described as follows: Inhibition of ABL (unknown origin) at 10 nM relative to control.
Data set [7] addresses Vascular endothelial growth factor receptor 2 (Homo sapiens) (UniProt P35968). The data set is described as follows: Inhibition of VEGFR2 (unknown origin) at 1000 nM relative to control. The gist of the method: (§2)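 ELISA with purified recombinant kinase on plates precoated with poly(Glu,Tyr) 4:1 at 20 µg/mL. ATP 10 µM in HEPES pH 7.4 buffer with MgCl2, MnCl2, Na3VO4 and DTT. Run 60 min at 37 °C. Detected with anti-phosphotyrosine PY99, HRP secondary antibody and o-phenylenediamine, read at 490 nm. Inhibition % = [1 − A490/A490 control]×100. 1% DMSO as negative control.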

In data set [8] the test system is NCI-H716. The data set is described as follows: Antiproliferative activity against FGFR2 amplified human NCI-H716 cells after 72 hrs by CCK8 assay. The class given is functional, cell-based. The note with it: NCI-H716, 72 h. A digest of the protocol:
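Cells seeded at low density in growth medium and compounds added the next day. Incubated 72 h, then proliferation read by sulforhodamine B, MTT or CCK-8. IC50 obtained by four-parameter concentration-response curve fitting.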
(Tetrazolium dyes change colour on reduction, which living cells bring about.)

The target in data set [9] is Platelet-derived growth factor receptor beta (Homo sapiens) (UniProt P09619). The data set is described as follows: Inhibition of PDGFR-beta (unknown origin) at 1000 nM relative to control. A digest of the protocol: as §2
Sequence of Platelet-derived growth factor receptor beta (Homo sapiens) (P09619 whole entry, the tested form may be a part): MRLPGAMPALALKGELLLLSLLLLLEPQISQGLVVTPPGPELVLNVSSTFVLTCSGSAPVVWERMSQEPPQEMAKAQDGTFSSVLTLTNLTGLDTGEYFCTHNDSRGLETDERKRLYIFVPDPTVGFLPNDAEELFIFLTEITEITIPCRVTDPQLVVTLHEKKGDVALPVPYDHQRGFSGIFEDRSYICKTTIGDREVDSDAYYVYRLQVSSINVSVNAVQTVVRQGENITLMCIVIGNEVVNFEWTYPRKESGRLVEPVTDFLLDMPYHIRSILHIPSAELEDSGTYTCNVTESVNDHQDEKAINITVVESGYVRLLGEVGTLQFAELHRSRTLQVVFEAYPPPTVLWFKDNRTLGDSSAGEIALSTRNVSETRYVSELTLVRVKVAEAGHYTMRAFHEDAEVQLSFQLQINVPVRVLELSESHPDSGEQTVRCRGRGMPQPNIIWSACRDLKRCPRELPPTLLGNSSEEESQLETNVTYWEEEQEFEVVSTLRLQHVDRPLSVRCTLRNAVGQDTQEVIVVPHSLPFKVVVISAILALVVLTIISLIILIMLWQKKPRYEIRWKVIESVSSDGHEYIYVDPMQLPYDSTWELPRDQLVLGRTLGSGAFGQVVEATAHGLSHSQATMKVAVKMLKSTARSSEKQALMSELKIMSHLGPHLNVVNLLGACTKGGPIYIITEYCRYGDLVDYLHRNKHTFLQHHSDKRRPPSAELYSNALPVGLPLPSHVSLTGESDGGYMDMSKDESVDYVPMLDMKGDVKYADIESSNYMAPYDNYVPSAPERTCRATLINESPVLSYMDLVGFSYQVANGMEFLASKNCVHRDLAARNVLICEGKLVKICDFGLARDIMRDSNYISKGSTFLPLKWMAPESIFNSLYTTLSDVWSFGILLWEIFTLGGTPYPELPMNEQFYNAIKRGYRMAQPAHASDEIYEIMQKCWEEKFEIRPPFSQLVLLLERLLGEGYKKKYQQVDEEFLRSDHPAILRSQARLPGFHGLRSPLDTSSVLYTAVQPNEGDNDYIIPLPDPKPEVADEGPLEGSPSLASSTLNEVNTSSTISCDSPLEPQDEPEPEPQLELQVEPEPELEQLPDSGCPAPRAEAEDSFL
Data set [10] addresses Angiopoietin-1 receptor (Homo sapiens) (UniProt Q02763). The data set is described as follows: Inhibition of Tie-2 (unknown origin) at 10 nM relative to control. A digest of the protocol:
as §2

The target of data set [11] is Focal adhesion kinase 1 (Homo sapiens) (UniProt Q05397). The data set is described as follows: Inhibition of FAK (unknown origin) at 10 nM relative to control. The gist of the method: as §1
The target of data set [12] is Angiopoietin-1 receptor (Homo sapiens) (UniProt Q02763). The data set is described as follows: Inhibition of Tie-2 (unknown origin) at 100 nM relative to control. The gist of the method: as §2
Sequence of Angiopoietin-1 receptor (Homo sapiens) (Q02763 whole entry): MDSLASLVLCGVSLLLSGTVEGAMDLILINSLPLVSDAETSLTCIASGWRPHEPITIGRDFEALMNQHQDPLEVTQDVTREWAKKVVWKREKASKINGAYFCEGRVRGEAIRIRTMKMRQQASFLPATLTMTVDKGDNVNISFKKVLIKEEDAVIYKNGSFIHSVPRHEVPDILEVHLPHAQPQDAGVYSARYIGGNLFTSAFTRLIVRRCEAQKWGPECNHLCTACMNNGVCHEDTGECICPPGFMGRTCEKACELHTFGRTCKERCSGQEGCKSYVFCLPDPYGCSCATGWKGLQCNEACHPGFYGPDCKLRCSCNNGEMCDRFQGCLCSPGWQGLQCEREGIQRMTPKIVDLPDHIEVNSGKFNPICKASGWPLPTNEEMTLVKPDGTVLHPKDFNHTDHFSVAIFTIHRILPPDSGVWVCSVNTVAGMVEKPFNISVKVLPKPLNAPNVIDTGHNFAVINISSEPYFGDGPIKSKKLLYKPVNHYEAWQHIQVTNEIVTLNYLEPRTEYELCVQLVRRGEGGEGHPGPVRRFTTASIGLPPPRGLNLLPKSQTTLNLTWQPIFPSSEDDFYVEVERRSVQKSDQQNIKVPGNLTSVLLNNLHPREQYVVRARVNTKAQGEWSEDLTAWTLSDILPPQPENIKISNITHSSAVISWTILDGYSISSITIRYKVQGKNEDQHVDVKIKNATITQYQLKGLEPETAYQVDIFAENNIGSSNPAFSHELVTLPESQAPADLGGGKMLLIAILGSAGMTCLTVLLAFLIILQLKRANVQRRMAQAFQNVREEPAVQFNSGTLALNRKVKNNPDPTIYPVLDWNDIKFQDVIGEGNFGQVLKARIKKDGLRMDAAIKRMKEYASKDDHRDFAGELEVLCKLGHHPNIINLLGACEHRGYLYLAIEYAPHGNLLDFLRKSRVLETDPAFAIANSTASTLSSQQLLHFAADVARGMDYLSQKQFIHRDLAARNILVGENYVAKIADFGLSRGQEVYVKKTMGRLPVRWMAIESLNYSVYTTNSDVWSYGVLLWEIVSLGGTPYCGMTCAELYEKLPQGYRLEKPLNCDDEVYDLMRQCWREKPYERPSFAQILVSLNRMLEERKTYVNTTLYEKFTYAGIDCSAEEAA
A short description of data set [13]: Permeability in human Caco2 cells at 5 uM after 120 mins by LC-MS/MS analysis relative to control. The class given is ADME, cell-based. To be noted: Caco-2, read-out: Fabs. The gist of the method:
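Caco-2 (C2BBe1) monolayers grown confluent on collagen-coated transwell membranes. Buffer is HBSS with 10 mM HEPES at pH 7.4 and pH 6.8. Compound 5 µM added to the apical or basolateral side; duplicate samples taken at 120 min and analysed by LC-MS/MS. Results given as Papp A→B and B→A and efflux ratio B→A/A→B.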

For data set [14], the target named is Tyrosine-protein kinase JAK2 (Homo sapiens) (UniProt O60674). The data set is described as follows: Inhibition of JAK2 (unknown origin) at 1000 nM relative to control. A digest of the protocol: as §1
Sequence of Tyrosine-protein kinase JAK2 (Homo sapiens) (O60674 whole entry): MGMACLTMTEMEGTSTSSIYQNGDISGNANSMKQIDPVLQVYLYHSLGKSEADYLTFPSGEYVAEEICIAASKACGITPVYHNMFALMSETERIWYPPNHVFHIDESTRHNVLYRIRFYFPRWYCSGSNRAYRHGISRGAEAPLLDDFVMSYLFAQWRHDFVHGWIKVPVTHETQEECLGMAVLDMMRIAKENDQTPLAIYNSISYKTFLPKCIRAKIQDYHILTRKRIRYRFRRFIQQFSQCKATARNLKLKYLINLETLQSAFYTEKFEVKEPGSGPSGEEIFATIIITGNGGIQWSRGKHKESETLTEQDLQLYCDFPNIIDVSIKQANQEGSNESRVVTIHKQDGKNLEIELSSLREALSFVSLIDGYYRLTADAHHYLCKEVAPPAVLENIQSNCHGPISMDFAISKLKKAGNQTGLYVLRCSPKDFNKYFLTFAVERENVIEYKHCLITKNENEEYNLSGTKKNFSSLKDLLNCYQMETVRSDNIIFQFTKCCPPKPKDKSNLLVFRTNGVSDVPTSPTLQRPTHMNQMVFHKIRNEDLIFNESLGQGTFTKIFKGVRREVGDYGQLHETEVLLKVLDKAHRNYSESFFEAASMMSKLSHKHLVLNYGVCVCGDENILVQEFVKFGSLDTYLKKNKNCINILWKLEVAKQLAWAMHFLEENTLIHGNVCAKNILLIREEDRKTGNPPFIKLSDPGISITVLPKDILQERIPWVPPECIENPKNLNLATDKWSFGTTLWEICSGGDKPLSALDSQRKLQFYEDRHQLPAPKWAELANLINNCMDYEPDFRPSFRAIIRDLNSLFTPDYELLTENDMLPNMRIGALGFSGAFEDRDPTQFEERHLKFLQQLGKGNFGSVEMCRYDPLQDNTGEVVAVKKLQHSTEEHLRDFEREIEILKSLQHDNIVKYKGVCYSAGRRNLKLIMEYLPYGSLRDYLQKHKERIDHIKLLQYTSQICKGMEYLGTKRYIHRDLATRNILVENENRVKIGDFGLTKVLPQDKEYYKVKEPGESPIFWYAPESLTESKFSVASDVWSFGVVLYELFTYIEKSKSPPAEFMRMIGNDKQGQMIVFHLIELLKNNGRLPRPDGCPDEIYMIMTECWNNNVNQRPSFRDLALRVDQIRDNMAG
Data set [15] concerns NCI-H1581. The experiment in a line: Antitumor activity against human NCI-H1581 cells xenografted in nude mouse assessed as tumor growth inhibition at 20 mg/kg, po qd for 7 to 10 days relative to control. Format: functional. The note with it: read-out: TGI. A digest of the protocol:
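Female nude mice, 4-6 weeks old. NCI-H1581 cells (5×10^6 in 200 µL) injected s.c., grown to 700-800 mm³, then 1-mm³ fragments implanted s.c. by trocar. At 100-150 mm³ animals were randomized (vehicle n=12, treated n=6) and dosed orally once daily for 7 days. Tumours measured twice weekly, volume = length×width²/2. TGI calculated from change in tumour volume versus vehicle on the final day, with Student's t-test.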
On the technique in general: A xenograft is tissue or cells of one species grown in another, often human tumour cells in immunodeficient mice.

Sequence of Vascular endothelial growth factor receptor 2 (Homo sapiens) (P35968 whole entry): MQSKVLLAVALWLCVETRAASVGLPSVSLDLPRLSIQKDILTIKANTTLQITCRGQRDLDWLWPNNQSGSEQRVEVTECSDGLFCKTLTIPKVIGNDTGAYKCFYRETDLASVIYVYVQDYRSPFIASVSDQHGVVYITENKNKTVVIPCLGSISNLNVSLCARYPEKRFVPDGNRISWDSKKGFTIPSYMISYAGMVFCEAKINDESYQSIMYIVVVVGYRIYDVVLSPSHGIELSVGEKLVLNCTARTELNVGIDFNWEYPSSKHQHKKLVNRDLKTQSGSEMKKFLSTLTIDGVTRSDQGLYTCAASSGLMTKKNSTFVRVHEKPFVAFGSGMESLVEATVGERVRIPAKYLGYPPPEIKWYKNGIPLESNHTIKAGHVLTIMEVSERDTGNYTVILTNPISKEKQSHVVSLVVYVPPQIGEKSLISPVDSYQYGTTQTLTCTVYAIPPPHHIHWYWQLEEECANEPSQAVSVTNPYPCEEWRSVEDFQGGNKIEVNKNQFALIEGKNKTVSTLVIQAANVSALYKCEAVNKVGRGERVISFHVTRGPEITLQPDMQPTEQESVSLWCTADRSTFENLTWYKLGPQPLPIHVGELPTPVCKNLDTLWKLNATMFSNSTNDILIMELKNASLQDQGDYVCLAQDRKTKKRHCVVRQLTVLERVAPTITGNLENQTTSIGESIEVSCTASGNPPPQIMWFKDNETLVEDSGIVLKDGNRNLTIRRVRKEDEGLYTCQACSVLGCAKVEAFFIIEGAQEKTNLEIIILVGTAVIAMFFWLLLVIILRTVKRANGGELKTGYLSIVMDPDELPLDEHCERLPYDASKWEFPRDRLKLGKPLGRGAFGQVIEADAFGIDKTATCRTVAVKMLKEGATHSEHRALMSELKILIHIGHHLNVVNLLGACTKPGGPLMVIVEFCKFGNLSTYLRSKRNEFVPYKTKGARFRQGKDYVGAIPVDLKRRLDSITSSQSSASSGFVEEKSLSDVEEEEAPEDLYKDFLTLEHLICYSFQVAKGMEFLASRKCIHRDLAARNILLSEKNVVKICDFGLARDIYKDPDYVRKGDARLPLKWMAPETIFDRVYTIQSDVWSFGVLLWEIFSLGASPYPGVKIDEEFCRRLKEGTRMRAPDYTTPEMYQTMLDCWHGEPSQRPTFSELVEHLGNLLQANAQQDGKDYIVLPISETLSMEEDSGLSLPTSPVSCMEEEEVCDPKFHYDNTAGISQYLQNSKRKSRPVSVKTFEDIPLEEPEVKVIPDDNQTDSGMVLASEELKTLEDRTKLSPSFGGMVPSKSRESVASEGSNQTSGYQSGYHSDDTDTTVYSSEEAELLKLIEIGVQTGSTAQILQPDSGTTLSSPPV

In the case of `Cc1ccc(C(=O)Nc2cccc(C(F)(F)F)c2)cc1-c1ccc2c(-c3cnn(C4CC4)c3)n[nH]c2c1`, the inhibition in [1] was found to be 59.5%; in data set [3] it was 4.4%; in data set [4], 13.1%; in data set [5] it was 48%; in data set [6], 22%; in data set [7], 100%. Also, the inhibition worked out at 100% in data set [9]; 10.4% in data set [10]; 1.1% in data set [11]; 36.4% in data set [12]; 16.8% in data set [14]. In [2], the half-life is 183 min. Moreover, in data set [8], the IC50 was 31.8 nM. In addition, the Fa at 2 h, 5 µM in data set [13] is 48.6%. Moreover, in [15], the inhibition in vivo at 20 mg/kg was determined as 98.1%.

In general, inhibition refers to how much of the control response was suppressed. A low value points to a response near the control. Broadly, the half-life is the time in which the quantity being followed falls by half. As usually defined, the IC50 is the point on the concentration scale where inhibition reaches its midpoint. Low readings indicate inhibition by little substance, high ones a need for much substance.
